≈ marks a conversion by molar mass, not a printed value. Calls of active or inactive are those of the source. The calls are words filed in the database; no cut-off is given here.
Tests used:
[1] = tested on: Candida albicans; assay: Antifungal activity against Candida albicans ATCC 24433 assessed as growth inhibition after 24 hrs by broth microdilution assay; format: functional; conditions: ATCC 24433, 24 h
Summary of the method: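 Broth microdilution: 24-h colonies suspended in 0.85% saline, diluted in RPMI-1640 with MOPS to 1.0 × 10^4 cfu/mL final, mixed 1:1 with sample; 35 °C, 24 h; OD 595 nm. MIC = lowest concentration giving 80% growth reduction. Fluconazole positive control; SD from three independent experiments.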

[2] = tested on: Staphylococcus aureus; assay: Antibacterial activity against Staphylococcus aureus ATCC 25923 by broth microdilution method; format: functional
Summary of the method: (§1)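 Broth microdilution in 96-well plates; MIC read by comparing OD with the growth control; amoxicillin and streptomycin as positive controls.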

[3] = tested on: Bacillus subtilis; assay: Antibacterial activity against Bacillus subtilis ATCC 6633 by broth microdilution method; format: functional; summary of the method: as §1
[4] = tested on: Escherichia coli; assay: Antibacterial activity against Escherichia coli ATCC 25922 by broth microdilution method; format: functional; summary of the method: as §1
[5] = tested on: Candida albicans; assay: Antifungal activity against Candida albicans ATCC 24433 assessed as synergistic growth inhibition after 24 hrs in presence of fluconazole by broth microdilution assay; format: functional; conditions: ATCC 24433, 24 h
Summary of the method: (§2)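 Checkerboard in RPMI-1640/MOPS, inoculum 1.0 × 10^4 cfu/mL, 35 °C, 24 h, OD 595 nm. Compound 25 to 0.8 μg/mL against fluconazole 4.0 to 0.0078 μg/mL. MIC = concentrations giving ≥80% growth reduction. FICI ≤ 0.5 counts as synergy; values compared at fluconazole 0.031 μg/mL.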

[6] = tested on: Candida albicans; assay: Antifungal activity against Candida albicans ATCC 24433 assessed as fractional inhibition concentration index in presence of fluconazole by checkerboard assay; format: functional; summary of the method: as §2
[7] = tested on: Candida albicans; assay: Antibiofilm activity against Candida albicans ATCC 24433 after 24 hrs by XTT-based colorimetric assay; format: functional; conditions: ATCC 24433, 24 h
Summary of the method: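 XTT assay: YPD overnight culture, PBS-washed, 1.0 × 10^6 cfu/mL in RPMI-1640/MOPS; biofilms formed at 37 °C for 24 h, washed, then treated 24 h at 37 °C; 0.5 mg/mL XTT for 2 h, read at 490 nm. MIC = lowest concentration giving ≥80% reduction in XTT signal.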

[8] = tested on: Candida albicans; assay: Antibiofilm activity against Candida albicans ATCC 24433 after 24 hrs in presence of fluconazole by XTT-based colorimetric assay; format: functional; conditions: ATCC 24433, 24 h
Summary of the method: (§3)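 Preformed biofilms (1.0 × 10^6 cfu/mL in RPMI-1640/MOPS, 37 °C, 24 h) treated 24 h at 37 °C in a checkerboard: compounds 160 to 5 μg/mL, fluconazole 500 to 8 μg/mL. Read by 0.5 mg/mL XTT for 2 h at 490 nm, ≥80% reduction as endpoint; FICI calculated.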

[9] = tested on: Candida albicans; assay: Synergistic antibiofilm activity against Candida albicans ATCC 24433 assessed as fractional inhibition concentration ratio after 24 hrs in presence of fluconazole by checkerboard assay; format: functional; summary of the method: as §3
[10] = tested on: Candida albicans; assay: Synergistic antibiofilm activity against Candida albicans ATCC 24433 assessed as fractional inhibition concentration index after 24 hrs in presence of fluconazole checkerboard assay; format: functional; summary of the method: as §3
[11] = tested on: Pseudomonas aeruginosa; assay: Antibacterial activity against Pseudomonas aeruginosa ATCC 9027 by broth microdilution method; format: functional; summary of the method: as §1
[12] = tested on: U2OS; assay: Cytotoxicity against human U2OS cells by MTT assay; format: cell-based
Summary of the method: (§4)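 MTT assay with cisplatin as positive control.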

[13] = tested on: MCF7; assay: Cytotoxicity against human MCF7 cells by MTT assay; format: cell-based; summary of the method: as §4
[14] = tested on: HepG2; assay: Cytotoxicity against human HepG2 cells by MTT assay; format: cell-based; summary of the method: as §4
[15] = tested on: Candida albicans; assay: Antifungal activity against Candida albicans ATCC 24433 assessed as fractional inhibition concentration ratio in presence of fluconazole by checkerboard assay; format: functional; summary of the method: as §2
[16] = tested on: Candida albicans; assay: Synergistic antibiofilm activity against Candida albicans ATCC 24433 assessed as reduction in biofilm formation at 40 to 80 ug/ml in presence of 63 ug/ml fluconazole by scanning electron microscopic analysis; format: functional, organism-based
Summary of the method: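 Biofilms grown 24 h at 37 °C on poly-L-lysine-treated glass coverslips from 1.0 × 10^6 cfu/mL, washed, then exposed 24 h to compound plus fluconazole; fixed in 2.5% glutaraldehyde (0.2 M PBS, pH 7.2) and 1% osmium, ethanol-dehydrated, critical-point dried, gold-coated; SEM at 10 kV.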

[17] = tested on: Candida albicans; assay: Potentiation of antifungal activity of fluconazole against Candida albicans ATCC 24433 by checkerboard assay; format: functional; summary of the method: as §2

Structure (SMILES) | MIC80 [1] | MIC [2] | MIC [3] | MIC [4] | MIC80 [5] | MIC80 [7] | MIC80 [8] | MIC [11] | fractional inhibitory concentration index (FICI) [6] | Ratio [9] | fractional inhibitory concentration index (FICI) [10] | Activity [12] | Activity [13] | Activity [14] | Ratio [15] | Activity [16] | fold change (FC) [17] | MIC [5]
C=C(C)[C@@H]1CC[C@@]2(C)OC3=C(C[C@@H]12)C(=O)[C@H](O)C[C@@H]3O |  |  |  |  |  | > 200 µg/mL |  |  |  |  |  | Non-toxic | Non-toxic | Non-toxic |  |  |  | 
CN[C@@H]1[C@H](O[C@H]2[C@H](O[C@H]3[C@H](O)[C@@H](O)[C@H](N=C(N)N)[C@@H](O)[C@@H]3N=C(N)N)O[C@@H](C)[C@]2(O)C=O)O[C@@H](CO)[C@H](O)[C@H]1O [STREPTOMYCIN] |  |  |  | 2.4 µg/mL (≈ 4.13 µM) |  |  |  | 1.7 µg/mL (≈ 2.92 µM) |  |  |  |  |  |  |  |  |  | 
C[C@@]12CC[C@@H]([C@](C)(O)CO)[C@@H]1CC1=C(O2)[C@@H]2C[C@@](O)(CO2)C1=O | 57.3 µg/mL (≈ 177 µM) | 79.2 µg/mL (≈ 244 µM) | > 100 µg/mL | 78 µg/mL (≈ 240 µM) | 6.3 µg/mL | > 200 µg/mL | 40 µg/mL | > 100 µg/mL | 0.23 | <0.25 | <0.31 | Non-toxic | Non-toxic | Non-toxic | 0.11 | Active | >16 | 
C=C(C)[C@@H]1CC[C@@]2(C)OC3=C(C[C@@H]12)C(=O)[C@H](OC)C[C@@H]3O |  | > 100 µg/mL | 37.3 µg/mL (≈ 128 µM) | > 100 µg/mL |  | > 200 µg/mL |  | > 100 µg/mL |  |  |  | Non-toxic | Non-toxic | Non-toxic |  |  |  | 
C=C(C)[C@@H]1CC[C@@]2(C)OC3=C(C[C@@H]12)C(=O)[C@@H](OC)C[C@@H]3O |  |  |  |  |  | > 200 µg/mL |  |  |  |  |  | Non-toxic | Non-toxic | Non-toxic |  |  |  | 
C=C(C)[C@@H]1[C@H](O)C[C@@]2(C)OC3=C(C[C@@H]12)C(=O)[C@]1(O)CO[C@H]3C1 | > 100 µg/mL | 73.6 µg/mL (≈ 240 µM) | 73.5 µg/mL (≈ 240 µM) | 88.3 µg/mL (≈ 288 µM) | 25 µg/mL | > 200 µg/mL | 40 µg/mL | 53.2 µg/mL (≈ 174 µM) | <0.38 | <0.25 | <0.31 | Non-toxic | Non-toxic | Non-toxic | <0.25 |  | >16 | 
C=C(C)[C@@H]1C[C@H](O)[C@@]2(C)OC3=C(C[C@@H]12)C(=O)[C@](O)(CO)C[C@@H]3O |  |  |  |  |  | > 200 µg/mL | 80 µg/mL |  |  | <0.4 | <0.46 | Non-toxic | Non-toxic | Non-toxic |  |  |  | 
C[C@](O)(CO)[C@@H]1CC[C@@]2(C)OC3=C(C[C@@H]12)C(=O)[C@]1(O)CO[C@H]3C1 | > 100 µg/mL |  |  |  | 25 µg/mL | > 200 µg/mL | 80 µg/mL |  | <0.38 | <0.4 | <0.46 | Non-toxic | Non-toxic | Non-toxic | <0.25 |  |  | 
CC(C)[C@@]1(C(=O)O)OC(=O)/C(=C/c2ccccc2)O1 | 87.5 µg/mL (≈ 334 µM) |  |  |  | 6.3 µg/mL | > 200 µg/mL | 20 µg/mL |  | 0.19 | <0.1 | <0.16 | Non-toxic | Non-toxic | Non-toxic | 0.07 |  |  | 
CC(C)[C@H]1OC(=O)[C@H](Cc2ccccc2)N(C)C(=O)[C@@H](C(C)C)OC(=O)[C@H](Cc2ccccc2)N(C)C(=O)[C@@H](C(C)C)OC(=O)[C@H](Cc2ccccc2)N(C)C1=O | > 100 µg/mL |  |  |  |  | > 200 µg/mL | 40 µg/mL |  | <0.13 | <0.25 | <0.31 |  |  |  | <0.013 |  | >16 | 1.3 µg/mL
Oc1cccc2c1[C@H](O)[C@@H]1O[C@@H]1C21Oc2cccc3cccc(c23)O1 | 24.3 µg/mL (≈ 72.7 µM) | 37.7 µg/mL (≈ 113 µM) | 59.5 µg/mL (≈ 178 µM) | > 100 µg/mL | 6.3 µg/mL | 145 µg/mL (≈ 434 µM) | 40 µg/mL | 45.5 µg/mL (≈ 136 µM) | 0.38 | 0.28 | <0.34 | Non-toxic | Non-toxic | Non-toxic | 0.26 |  |  | 
COC(=O)[C@]1(C(C)C)OC(=O)/C(=C\c2ccc(O)cc2)O1 |  |  |  |  |  | > 200 µg/mL |  |  |  |  |  | Non-toxic | Non-toxic | Non-toxic |  |  |  | 
CC1(C)S[C@@H]2[C@H](NC(=O)[C@H](N)c3ccc(O)cc3)C(=O)N2[C@H]1C(=O)O [AMOXICILLIN] |  | 0.8 µg/mL (≈ 2.19 µM) | 1 µg/mL (≈ 2.74 µM) |  |  |  |  |  |  |  |  |  |  |  |  |  |  | 

The next lines start with results.

MIC80 [1] | MIC [2] | MIC [3] | MIC [4] | MIC80 [5] | MIC80 [7] | MIC80 [8] | MIC [11] | Structure (SMILES) | fractional inhibitory concentration index (FICI) [6] | Ratio [9] | fractional inhibitory concentration index (FICI) [10] | Activity [12] | Activity [13] | Activity [14] | Ratio [15] | Activity [16] | fold change (FC) [17] | MIC [5]
15.5 µg/mL (≈ 50.3 µM) | > 100 µg/mL | 67.7 µg/mL (≈ 220 µM) | 35.9 µg/mL (≈ 116 µM) | 6.3 µg/mL | > 200 µg/mL | 80 µg/mL | 52.1 µg/mL (≈ 169 µM) | CC(C)(O)[C@@H]1CC[C@@]2(C)OC3=C(C[C@@H]12)C(=O)[C@]1(O)CO[C@H]3C1 | 0.32 | <0.4 | <0.46 | Non-toxic | Non-toxic | Non-toxic |  |  |  | 
 |  |  |  |  | > 200 µg/mL |  |  | C=C(CO)[C@@H]1CC[C@@]2(C)OC3=C(C[C@@H]12)C(=O)[C@]1(O)CO[C@H]3C1 |  |  |  | Non-toxic | Non-toxic | Non-toxic |  |  |  | 
 | > 100 µg/mL | 89.3 µg/mL (≈ 290 µM) | > 100 µg/mL |  | > 200 µg/mL |  | > 100 µg/mL | C=C(C)[C@@H]1CC[C@@]2(C)OC3=C(C[C@@H]12)C(=O)[C@](O)(CO)C[C@@H]3O |  |  |  | Non-toxic | Non-toxic | Non-toxic |  |  |  | 
 | > 100 µg/mL | > 100 µg/mL | > 100 µg/mL |  | > 200 µg/mL |  | 25.5 µg/mL (≈ 87.8 µM) | C=C(C)[C@@H]1CC[C@@]2(C)OC3=C(C[C@@H]12)C(=O)[C@]1(O)CO[C@H]3C1 |  |  |  | Non-toxic | Non-toxic | Non-toxic |  |  |  | 
 |  |  |  |  | > 200 µg/mL |  |  | C=C(COC(C)=O)[C@@H]1CC[C@@]2(C)OC3=C(C[C@@H]12)C(=O)[C@]1(O)CO[C@H]3C1 |  |  |  | Non-toxic | Non-toxic | Non-toxic |  |  |  | 
 |  |  |  |  | > 200 µg/mL |  |  | C=C(C)[C@@H]1CC[C@@]2(C)OC3=C(C[C@@H]12)C(=O)[C@@H]1C[C@@]3(O)CO1 |  |  |  | Non-toxic | Non-toxic | Non-toxic |  |  |  | 
 |  |  |  |  | > 200 µg/mL | 80 µg/mL |  | C=C(C)[C@@H]1C[C@H](O)[C@@]2(C)OC3=C(C[C@@H]12)C(=O)[C@]1(O)CO[C@H]3C1 |  | <0.4 | <0.46 | Non-toxic | Non-toxic | Non-toxic |  |  |  | 

Reference: ChEMBL document CHEMBL3751733, “Synergistic Antifungal Meroterpenes and Dioxolanone Derivatives from the Endophytic Fungus Guignardia sp” (J Nat Prod, 2015)
